Source: PubChem (Broad Institute)
Rtt109 HAT inh: inhibitors of Candida albicans Rtt109/Vps75 histone acetyltransferase; Q5AAJ8; purified Rtt109/Vps75, ThioGlo CoA-SH fluorescence, 4 h; inhibition, % at 34.9 µM; 330,000 compounds, 0.16% hits;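 active = inhibition of at least 50% in every replicate; inconclusive = best replicate reaches 50% inhibition but some replicates fall short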
S100A4 MyoIIA: inhibitors of human S100A4 binding to myosin IIA peptide; AID 652163; 360,000 compounds, 0.14% hits; S100A4/TAMRA-MyoIIA peptide fluorescence polarization; inhibition, % at 10.7 µM; P26447;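 active = mean inhibition of at least 70% across replicates, with every replicate also reaching that level; inconclusive = mean inhibition reaches 70% but some replicates fall short; inactive = mean inhibition below 70%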
Target sequence (P26447 whole entry, looked up): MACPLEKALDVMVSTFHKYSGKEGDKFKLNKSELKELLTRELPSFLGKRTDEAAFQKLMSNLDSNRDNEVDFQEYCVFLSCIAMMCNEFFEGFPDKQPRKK
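Material: human S100A4 monomer with TAMRA-labelled myosin IIA peptide; buffer or medium: HEPES pH 7.2 with CaCl2, KCl, NaCl, DTT, Triton; compound dosing: one concentration per compound; schedule: 5 min incubation before reading; benchmarks: neutral control DMSO, positive control TFP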
miR-122 sensor: miR-122 inhibition in Huh7 cells | Huh7 miR-122 Renilla luciferase sensor, 48 h; neutral wells = 0, positive control = 100 | activation (reporter increase), % at 12.5 µM | 340,000 compounds, 0.3% hits | AID 602342;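 active = mean replicate activation score at least 90 and every replicate individually at or above 90; inconclusive = only one of the two criteria met; inactive = neither criterion met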;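 note: higher luciferase means less miR-122 activity so hits act as miR-122 inhibitors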
MLL AF4-AF9 inh: blocks AF4 peptide binding to human AF9. inhibition, % at 10 µM. P42568. AlphaScreen, biotin-AF4 peptide binding to FLAG-AF9. AID 651704. 350,000 compounds, 0.47% hits;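 active = every replicate reaching a set inhibition limit, whatever the replicate mean, cut at about 25% in these data; inconclusive = mean inhibition reaches that limit but some replicates miss it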;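 note: 0% = plate neutral control median and 100% = total signal loss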
Target sequence (P42568 whole entry, looked up): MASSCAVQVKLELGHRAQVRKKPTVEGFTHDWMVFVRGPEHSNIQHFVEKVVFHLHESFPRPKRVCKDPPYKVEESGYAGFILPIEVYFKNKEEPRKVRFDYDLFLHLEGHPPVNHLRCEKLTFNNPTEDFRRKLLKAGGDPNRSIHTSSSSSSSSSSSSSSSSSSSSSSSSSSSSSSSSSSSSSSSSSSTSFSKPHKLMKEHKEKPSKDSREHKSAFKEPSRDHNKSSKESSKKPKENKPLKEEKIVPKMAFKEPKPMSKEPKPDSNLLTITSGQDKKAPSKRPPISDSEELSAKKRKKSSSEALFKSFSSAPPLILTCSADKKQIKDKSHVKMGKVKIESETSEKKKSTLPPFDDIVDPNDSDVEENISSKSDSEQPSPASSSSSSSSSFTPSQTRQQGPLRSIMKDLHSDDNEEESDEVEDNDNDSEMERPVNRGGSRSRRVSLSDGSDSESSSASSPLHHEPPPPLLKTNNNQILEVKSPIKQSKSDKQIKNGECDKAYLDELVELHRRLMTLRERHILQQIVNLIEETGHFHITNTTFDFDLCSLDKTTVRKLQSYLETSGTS
ERAP1 HTS inh: inhibitors of human ERAP1 aminopeptidase. recombinant ERAP1, Leu-AMC fluorescence, 60 min. 340,000 compounds, 0.15% hits. Q9NZ08. inhibition, % at 10.7 µM;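 active = mean replicate inhibition of at least 30%, or all replicates individually reaching that 30% level; inactive = mean below 30% and not every replicate reaching it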;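 note: 0% = neutral control wells and 100% = L-leucinethiol positive control wells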
The depositor's hits bear a star; ? = inconclusive; nt = no result given; ! = not active in a repeat; [ ] = another dose, or the depositor's remark. Shown are actives, neighbours in structure and some others; about 0.86% of the full set was active somewhere.

SMILES	Rtt109 HAT inh	S100A4 MyoIIA	miR-122 sensor	MLL AF4-AF9 inh	ERAP1 HTS inh
C[C@@H]1CN([C@@H](C)CO)C(=O)c2cccc(NS(=O)(=O)c3ccc(F)cc3)c2O[C@@H]1CN(C)Cc1ccncc1	nt	3	-2[16.7 µM]	-1	2
COc1ccc(CN(C)C(=O)c2cc(S(=O)(=O)N3CCCCCC3)ccc2OC)cc1OC	57*	1	13	4	3
CN(C)C(=O)c1cccc(-c2ccc3c(c2)[C@H]2[C@H](CCN2S(=O)(=O)c2ccccc2)[C@@H](CO)N3)c1	nt	3	1[16.7 µM]	-3	-1
COc1ccc2c3c([nH]c2c1)[C@@H](CO)N(C(=O)c1ccc(F)cc1)CC31CN(C)C1	nt	nt	nt	6	nt
Cc1ccc(CN2C(=O)CCC2C(=O)NCCN2CCN(c3cccc(Cl)c3)CC2)cc1 (stereo unspecified)	1	1	18	5	31*
COc1cc2nc(Nc3ccc(C)c(C)c3)nc(N)c2cc1OC	1	-3	nt	26*	-1
COc1cccc(CN(C(=O)Cc2c[nH]c3ccccc23)C(C(=O)NC2CCCCC2)c2cccs2)c1 (stereo unspecified)	4	nt	240*	nt	nt
CCCN1[C@@H]2c3ccc(/C=C/c4ccccc4)c(=O)n3C[C@H]1[C@H](CO)[C@H]2C(=O)NCC1CC1	nt	-3	14[16.7 µM]	-7	0
CN1C(=O)c2cc(NC(=O)c3cscn3)ccc2OC[C@H]2O[C@H](CC(=O)NCC3CC3)CC[C@H]21	nt	nt	-8[16.7 µM]	nt	nt
CCCCCC[n+]1ccccc1/C=C/c1ccc(N(C)C)cc1	nt	93*	-28	19	13
CC(C)Cc1nnc(NC(=O)Cc2ccccc2[N+](=O)[O-])s1	-9	2	126*	4	3
COc1ccc(Br)cc1CNC(=O)Nc1cccs1	2	nt	106*	nt	nt
COc1ccc(NCC(O)Cn2c(C)c(C)c3ccccc32)cc1 (stereo unspecified)	3	2	4	21	1
Cc1ccccc1N1C(S)=C(C#N)C(=O)NC12CCCCC2	86*	nt	-1	nt	nt
COc1ccc(C(CCN2CCCC2)c2c(OC)cc(OC)c3c(-c4ccccc4)cc(=O)oc23)cc1 (stereo unspecified)	18	-1	nt	15	nt
CCn1c(SCC(=O)NCCc2ccccc2)nnc1C(C)C	-1	-3	nt	0	-1
CCCNC(=O)C[C@H]1CC[C@@H]2[C@H](COc3ccc(NC(=O)c4ccccc4)cc3C(=O)N2C)O1	nt	4	1[16.7 µM]	0	2
C[C@@H]1CN([C@@H](C)CO)C(=O)c2cc(NC(=O)Nc3ccccc3)ccc2O[C@@H]1CN(C)Cc1ccc(C(=O)Nc2ccccc2N)cc1	nt	3	170*[16.7 µM]	-1	-2
CCCN(C)C[C@@H]1Oc2ncc(-c3cccc(C(=O)N(C)C)c3)cc2C(=O)N([C@@H](C)CO)C[C@@H]1C	nt	-10	1[16.7 µM]	-3	2
COc1ccc(NC(=O)N(C)C[C@@H]2Oc3ncc(-c4cccnc4)cc3C(=O)N([C@@H](C)CO)C[C@@H]2C)cc1	nt	1	13[16.7 µM]	-7	0
O=S1(=O)N=CN(Cc2cccc(F)c2)c2ccccc21	2	nt	157*	nt	nt
N#C[C@@H]1N[C@@H](CO)[C@H]1c1ccc(-c2cccc(F)c2)cc1	nt	-1	nt	-3	-1
COc1ccc(NC(=O)Nc2ccc3c(c2)C(=O)N([C@@H](C)CO)C[C@@H](C)[C@@H](CN(C)Cc2ccc(C(F)(F)F)cc2)O3)cc1	nt	4	0[16.7 µM]	9	0
CN(C)CC/C=C1/c2ccccc2Sc2ccc(Cl)cc21	9	-3	11	27*!	3
COc1ccc2nc(NC(=O)CN3C(=O)NC4(CCCC4)C3=O)sc2c1	1	0	nt	-23	3
SMILES	Rtt109 HAT inh	S100A4 MyoIIA	miR-122 sensor	MLL AF4-AF9 inh	ERAP1 HTS inh
O=C(C[C@H]1CC[C@H](NC(=O)CC2CC2)[C@@H](CO)O1)NCc1ccc(Cl)cc1	nt	2	nt	-7	4
COc1cc(NS(=O)(=O)c2ccc3c(c2)C(C)(C)C(=O)N3C)cc(OC)c1	-1	4	98*	1	-1
CC1CC(C)CN(C(=O)CSC2=Nc3ccccc3C3=NC(Cc4c[nH]c5ccccc45)C(=O)N23)C1 (stereo unspecified)	6	nt	212*	nt	nt
CCCNC(=O)C[C@H]1CC[C@H]2[C@@H](COc3ccc(NC(=O)c4ccccc4)cc3C(=O)N2C)O1	nt	3	-5[16.7 µM]	-2	-1
COc1ccc(N=C2S/C(=C\c3ccc(OCC(=O)O)cc3)C(=O)N2CCc2c[nH]c3ccccc23)cc1	10	3	-1	35*	5
COc1ccccc1N1CCN(C(=O)Cn2c(=O)[nH]c3ccsc3c2=O)CC1	-1	nt	-17	nt	nt
CCCCCCCCCn1c2c(c(=N)c3c1CCC3)CCC2	68*	nt	-47	nt	nt
Cc1cccc(NS(=O)(=O)c2ccc3c(c2)OCCO3)c1	-8	nt	119*	nt	nt
COc1ccc(S(=O)(=O)N2CCC3(CC2)CN(C(=O)CN(C)C)[C@H](CO)c2c3c3ccc(OC)cc3n2C)cc1	nt	7	nt	33*	-6
COc1ccc(C(CCNCc2ccc(OC(C)C)cc2)C(C)C)cc1 (stereo unspecified)	nt	-20	-8	?	-3
CC[n+]1c(/C=C/c2ccc(OC)c(OC)c2)ccc2ccccc21	3	-5	9	0	16
CN(Cc1cn(-c2ccccc2)nc1-c1ccc2c(c1)OCO2)Cc1nccn1C	nt	-1	-3	33*	0
CCC1=[N+](C)c2cccc3cccc(c23)N1C	-4	21	-4	-1	36*
COc1ccccc1-c1c(C)nn2c(-c3ccccc3)cc(C)nc12	4	0	nt	27*	2
COc1ccc(CN2CC3(C2)CN(C(=O)Nc2ccc(F)cc2)[C@@H](CO)c2[nH]c4cc(OC)ccc4c23)cc1	nt	nt	nt	44*	nt
COc1ccc(-c2ccc3c(c2)[C@@H]2[C@@H](CCN2C(=O)C2CCC2)[C@H](CO)N3C)cc1	nt	nt	nt	33*	nt
CC(=O)N1c2c(cc(Br)cc2S(=O)(=O)NCC2COc3ccccc3O2)CC1C (stereo unspecified)	3	nt	120*	nt	nt
CCCC(=O)N1CC2(CN(C(=O)C3CCC3)C2)c2c(n(C)c3cc(OC)ccc23)[C@H]1CO	nt	1	nt	-1	0
COc1cccc(S(=O)(=O)N[C@@H]2CC[C@H](CCNC(=O)Cc3ccncc3)O[C@H]2CO)c1	nt	14	nt	1	3
CCCN1C[C@@H](C)[C@H](OC)CN(C)C(=O)c2ccc(NC(=O)c3cccc(F)c3)cc2OC[C@@H]1C	nt	1	nt	45*	2
COc1ccc(NC(=O)c2cccc(S(=O)(=O)Nc3ccc(Br)cc3)c2)cn1	16	-1	103*	6	0
COc1ccc2c3c(n(C)c2c1)[C@@H](CO)NCC31CN(CC2CC2)C1	nt	-8	nt	16	-1
CCCC(=O)Nc1ccc2c(c1)C(=O)N(C)[C@@H]1CC[C@@H](CC(=O)NCC3CC3)O[C@@H]1CO2	nt	5	-6[16.7 µM]	-1	1
CN1C(=O)c2cc(NC(=O)C3CCCC3)ccc2OC[C@H]2O[C@@H](CC(=O)NCC(F)(F)F)CC[C@@H]21	nt	8	-2[16.7 µM]	0	-1
